In ChEMBL document CHEMBL1155468, “Syntheses and evaluation of anticonvulsant profile and teratogenicity of novel amide derivatives of branched aliphatic carboxylic acids with 4-aminobenzensulfonamide” (J Med Chem, 2010):
The source made the active and inactive calls. The calls are words filed in the database; no cut-off is given here.

What was measured:
[1] = tested on: Mus musculus; assay: Anticonvulsant activity in CF1 albino mouse assessed as inhibition of subcutaneous pentylenetetrazole-induced seizures at 30 mg/kg, ip after 0.5 hrs; assay type: functional, organism-based; parameters: dose 30 mg/kg
Method in brief: (§1)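 Adult male CF no. 1 albino mice (18-25 g) dosed ip with compound suspended in 0.5% methylcellulose (0.01 mL/g). Convulsant: pentylenetetrazol dissolved in 0.9% saline as a 0.85% solution for mice, given subcutaneously.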

[2] = tested on: Mus musculus; assay: Anticonvulsant activity in CF1 albino mouse assessed as inhibition of subcutaneous pentylenetetrazole-induced seizures at 100 mg/kg, ip after 0.5 hrs; assay type: functional, organism-based; parameters: dose 100 mg/kg; method in brief: as §1
[3] = tested on: Mus musculus; assay: Anticonvulsant activity in CF1 albino mouse assessed as inhibition of subcutaneous pentylenetetrazole-induced seizures at 300 mg/kg, ip after 0.5 hrs; assay type: functional, organism-based; parameters: dose 300 mg/kg; method in brief: as §1
[4] = tested on: Mus musculus; assay: Anticonvulsant activity in CF1 albino mouse assessed as inhibition of subcutaneous pentylenetetrazole-induced seizures at 30 mg/kg, ip after 4 hrs; assay type: functional, organism-based; parameters: dose 30 mg/kg; method in brief: as §1
[5] = tested on: Mus musculus; assay: Anticonvulsant activity in CF1 albino mouse assessed as inhibition of subcutaneous pentylenetetrazole-induced seizures at 100 mg/kg, ip after 4 hrs; assay type: functional, organism-based; parameters: dose 100 mg/kg; method in brief: as §1
[6] = tested on: Mus musculus; assay: Teratogenic effect in SWV mouse assessed as resorptions at 511 mg/kg, ip administered on morning of day 8 of gestation; assay type: toxicity, organism-based; parameters: dose 511 mg/kg, route intraperitoneal; conditions: in vivo
Method in brief: (§2)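 SWV inbred mice: two-month-old nulligravid females mated overnight with males and checked for vaginal plugs next morning; gestation onset taken as 10 p.m. the previous night. On gestation day 8.5 each dam got one ip injection, 0.55–2.7 mmol/kg, in 25% aqueous Cremophor EL (vehicle controls dosed alike), 10 μL/g body weight. Litters and implants tallied; resorptions and live fetuses reported as counts with percentages.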

[7] = tested on: Mus musculus; assay: Teratogenic effect in SWV mouse assessed as resorptions at 310 mg/kg, ip administered on morning of day 8 of gestation; assay type: toxicity, organism-based; parameters: dose 310 mg/kg, route intraperitoneal; conditions: in vivo; method in brief: as §2
[8] = tested on: Mus musculus; assay: Teratogenic effect in SWV mouse assessed as resorptions at 156 mg/kg, ip administered on morning of day 8 of gestation; assay type: toxicity, organism-based; parameters: dose 156 mg/kg, route intraperitoneal; conditions: in vivo; method in brief: as §2
[9] = tested on: Mus musculus; assay: Teratogenic effect in SWV mouse assessed as fetuses with neural tube deffects at 310 mg/kg, ip administered on morning of day 8 of gestation; assay type: toxicity, organism-based; parameters: dose 310 mg/kg, route intraperitoneal; conditions: in vivo
Method in brief: (§3)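 Two-month-old nulligravid SWV females were mated overnight and checked for vaginal plugs the next morning; gestation onset was set at 10 p.m. the previous night. On gestation day 8.5, each dam received a single ip injection (0.55-2.7 mmol/kg range) or vehicle (25% aqueous Cremophor EL) at 10 μL/g body weight. Litters were scored for implants, resorptions, live and dead fetuses, and fetuses with neural tube defects.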

[10] = tested on: Mus musculus; assay: Teratogenic effect in SWV mouse assessed as fetuses with neural tube deffects at 156 mg/kg, ip administered on morning of day 8 of gestation; assay type: toxicity, organism-based; parameters: dose 156 mg/kg, route intraperitoneal; conditions: in vivo; method in brief: as §3
[11] = tested on: Mus musculus; assay: Teratogenic effect in SWV mouse assessed as live fetuses at 511 mg/kg, ip administered on morning of day 8 of gestation; assay type: toxicity, organism-based; parameters: dose 511 mg/kg, route intraperitoneal; conditions: in vivo; method in brief: as §2
[12] = tested on: Mus musculus; assay: Teratogenic effect in SWV mouse assessed as live fetuses at 310 mg/kg, ip administered on morning of day 8 of gestation; assay type: toxicity, organism-based; parameters: dose 310 mg/kg, route intraperitoneal; conditions: in vivo; method in brief: as §3
[13] = tested on: Mus musculus; assay: Teratogenic effect in SWV mouse assessed as live fetuses at 156 mg/kg, ip administered on morning of day 8 of gestation; assay type: toxicity, organism-based; parameters: dose 156 mg/kg, route intraperitoneal; conditions: in vivo; method in brief: as §3
[14] = tested on: Mus musculus; assay: Anticonvulsant activity in CF1 albino mouse assessed as inhibition of maximal electroshock-induced seizures at 30 mg/kg, ip after 0.5 hrs; assay type: functional, organism-based; parameters: dose 30 mg/kg
Method in brief: (§4)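 Test compounds suspended in 0.5% methylcellulose and given ip to adult male CF no. 1 albino mice (18-25 g) at 0.01 mL/g body weight before maximal electroshock challenge.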

[15] = tested on: Mus musculus; assay: Anticonvulsant activity in CF1 albino mouse assessed as inhibition of maximal electroshock-induced seizures at 100 mg/kg, ip after 0.5 hrs; assay type: functional, organism-based; parameters: dose 100 mg/kg; method in brief: as §4
[16] = tested on: Mus musculus; assay: Anticonvulsant activity in CF1 albino mouse assessed as inhibition of maximal electroshock-induced seizures at 300 mg/kg, ip after 0.5 hrs; assay type: functional, organism-based; parameters: dose 300 mg/kg; method in brief: as §4
[17] = tested on: Mus musculus; assay: Anticonvulsant activity in CF1 albino mouse assessed as inhibition of maximal electroshock-induced seizures at 30 mg/kg, ip after 4 hrs; assay type: functional, organism-based; parameters: dose 30 mg/kg; method in brief: as §4
[18] = tested on: Mus musculus; assay: Anticonvulsant activity in CF1 albino mouse assessed as inhibition of maximal electroshock-induced seizures at 300 mg/kg, ip after 4 hrs; assay type: functional, organism-based; parameters: dose 300 mg/kg; method in brief: as §4
[19] = tested on: Mus musculus; assay: Anticonvulsant activity in CF1 albino mouse assessed as inhibition of subcutaneous pentylenetetrazole-induced seizures at 300 mg/kg, ip after 4 hrs; assay type: functional, organism-based; parameters: dose 300 mg/kg; method in brief: as §1
[20] = tested on: Mus musculus; assay: Neurotoxicity in CF1 albino mouse assessed as motor impairment at 30 mg/kg, ip after 0.5 hrs; assay type: toxicity, organism-based; parameters: dose 30 mg/kg, route intraperitoneal; conditions: in vivo
[21] = tested on: Mus musculus; assay: Neurotoxicity in CF1 albino mouse assessed as motor impairment at 100 mg/kg, ip after 0.5 hrs; assay type: toxicity, organism-based; parameters: dose 100 mg/kg, route intraperitoneal; conditions: in vivo
[22] = tested on: Mus musculus; assay: Neurotoxicity in CF1 albino mouse assessed as motor impairment at 300 mg/kg, ip after 0.5 hrs; assay type: toxicity, organism-based; parameters: dose 300 mg/kg, route intraperitoneal; conditions: in vivo
[23] = tested on: Mus musculus; assay: Neurotoxicity in CF1 albino mouse assessed as motor impairment at 30 mg/kg, ip after 4 hrs; assay type: toxicity, organism-based; parameters: dose 30 mg/kg, route intraperitoneal; conditions: in vivo
[24] = tested on: Mus musculus; assay: Neurotoxicity in CF1 albino mouse assessed as motor impairment at 100 mg/kg, ip after 4 hrs; assay type: toxicity, organism-based; parameters: dose 100 mg/kg, route intraperitoneal; conditions: in vivo
[25] = tested on: Mus musculus; assay: Neurotoxicity in CF1 albino mouse assessed as motor impairment at 300 mg/kg, ip after 4 hrs; assay type: toxicity, organism-based; parameters: dose 300 mg/kg, route intraperitoneal; conditions: in vivo
[26] = organism: Rattus norvegicus; assay: Protective index, ratio of TD50 for rat to ED50 for maximal electroshock-induced rat seizure model
[27] = tested on: Rattus norvegicus; assay: Neurotoxicity in Sprague-Dawley rat assessed as motor impairment at 30 mg/kg, po after 0.25 to 4 hrs; conditions: in vivo
[28] = tested on: Rattus norvegicus; assay: Anticonvulsant activity in po dosed rat assessed as inhibition of maximal electroshock-induced seizures
[29] = Teratogenic effect in SWV mouse assessed as dead fetuses at 91 mg/kg, ip administered on morning of day 8 of gestation; conditions: in vivo
[30] = Teratogenic effect in SWV mouse assessed as dead fetuses at 522 mg/kg, ip administered on morning of day 8 of gestation; conditions: in vivo, read-out: Ratio TD50/ED50

With `CCCC(CC)C(=O)Nc1ccc(S(N)(=O)=O)cc1` (stereo not given) the Activity [1] was “inactive”, the Activity [2] was “inactive” and the Activity [3] was “inactive”. For the same molecule, the Activity [4] was “inactive”, the Activity [5] was “inactive” and the Activity [6] was 98.5%. It also gave an Activity [7] of 72%, an Activity [8] of 15.7% and an Activity [9] of 13.3%. It also gave an Activity [10] of 1%, an Activity [11] of 1.5% and an Activity [12] of 28%. For the same molecule, the Activity [13] was 84.3%, the Activity [14] was “inactive” and the Activity [15] was “inactive”. For the same molecule, the Activity [16] was “inactive”, the Activity [17] was “inactive” and the Activity [18] was “Active”. The Activity [19] was “inactive”, the Activity [20] was “Non-toxic” and the Activity [21] was “Non-toxic”. The Activity [22] was “Non-toxic”, the Activity [23] was “Non-toxic” and the Activity [24] was “Non-toxic”. For the same molecule, the Activity [25] was “Non-toxic”, the “Ratio TD50/ED50” value [26] was >43.1 and the Activity [27] was “Non-toxic”. It also gave an ED50 [28] of 11.6 mg/kg, an ED50 [29] of 11.6 mg/kg and a selectivity ratio [30] of 43.1.
